ChEMBL document CHEMBL1629530, “1,5-Benzoxazepines vs 1,5-benzodiazepines. one-pot microwave-assisted synthesis and evaluation for antioxidant activity and lipid peroxidation inhibition” (J Med Chem, 2010)
pIC50: −log10 of the molar value. Active and inactive are the calls of the source. The rule behind the calls is not given here.

Legend:
[1] = system: Radical scavenging activity; assay: Antioxidant activity assessed as DPPH radical scavenging activity at 100 uM after 20 mins; assay type: functional
Outline: (§1)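 DPPH 0.05 mM in absolute ethanol mixed with an equal volume of compound in DMSO (final 50 and 100 μM). Shaken vigorously, then left to stand 20 or 60 min. At least triplicate; absorbance SD under 10% of mean.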

[2] = Inhibition of AAPH-induced linoleic acid lipid peroxidation; assay type: physicochemical
Outline: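 Linoleic acid sodium salt (10 μL of 16 mM) in 0.05 M phosphate buffer pH 7.4, prethermostated at 37 °C. Oxidation started under air at 37 °C with 50 μL of 40 mM AAPH, compounds in DMSO. Conjugated diene hydroperoxide formation followed as rising absorbance at 234 nm; result given as IC50. At least triplicate.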

[3] = system: Radical scavenging activity; assay: Antioxidant activity assessed as DPPH radical scavenging activity at 100 uM after 60 mins; assay type: functional; outline: as §1
Glycine max = assay: Inhibition of soybean lipoxygenase at 100 uM by UV absorbance based assay
Outline: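 Soybean LOX (1 × 10^-4 w/v in saline, diluted 1:9 with saline) incubated at room temperature with sodium linoleate and compound in DMSO (100 μM). Conversion to 13-hydroperoxylinoleic acid recorded at 234 nm against a standard inhibitor. At least triplicate.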

[4] = system: Radical scavenging activity; assay: Antioxidant activity assessed as DPPH radical scavenging activity at 50 uM after 60 mins; assay type: functional; outline: as §1
[5] = system: Radical scavenging activity; assay: Antioxidant activity assessed as DPPH radical scavenging activity at 50 uM after 20 mins; assay type: functional; outline: as §1
Rattus norvegicus [6] = assay: Antiinflammatory activity in Fisher 344 rat assessed as inhibition of carrageenan-induced paw edema at 0.01 mmol/kg, ip administered simultaneously with carrageenan; assay type: functional; settings: Fisher 344, ip
Outline: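 Edema induced by intradermal injection of 0.1 mL 2% carrageenin in water into right hind paw of Fisher 344 rats (150-200 g), both sexes, pregnant females excluded, fasted during experiment; 6-15 animals per group. Compound suspended in water with a few drops of Tween 80, given ip. Rats euthanized 3.5 h later. Injected minus uninjected paw weight compared with water-treated controls as % inhibition; mean of two experiments.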

Rattus norvegicus [7] = assay: Toxicity in Fisher 344 rat carrageenan-induced inflammation model at 0.2 mmol/kg, ip administered simultaneously with carrageenan; assay type: organism-based; settings: in vivo

SMILES	Activity [1] [%]	pIC50 [2]	Activity [3] [%]	inhibition (Glycine max)	Activity [4] [%]	Activity [5] [%]	inhibition in vivo at 10 µmol/kg (Rattus norvegicus [6]) [%]	Activity (Rattus norvegicus [7])
CC1(C)CC(c2ccccc2)=Nc2ccccc2N1	15	4.35	14	6%				
CC1=Nc2c(O)cccc2NC(C)(C)C1	66	4.11	65	inactive	67	44		
CC1(c2ccc(Cl)cc2)CC(c2ccc(Cl)cc2)=Nc2c(N)cccc2O1 (stereo not drawn)	86	4.32	86	inactive	86	87		
Cc1c(C)c2c(c(C)c1O)CCC(C)(C(=O)O)O2 (stereo not drawn) [TROLOX]		4.20						
CC1(c2ccc(Cl)cc2)CC(c2ccc(Cl)cc2)=Nc2c(O)cccc2N1 (stereo not drawn)	54	5.60	53	inactive			35	Non-toxic
CC1=Nc2c(N)cccc2OC(C)(C)C1	86	4.15	86	98%	88	87		
Cc1ccc(NC(=O)Oc2cccc3c2N=C(c2ccccc2)CC(C)(c2ccccc2)N3)cc1 (stereo not drawn)	10	4.30	9	3%				
CC1(c2cccc([N+](=O)[O-])c2)CC(c2cccc([N+](=O)[O-])c2)=Nc2c(O)cccc2N1 (stereo not drawn)	32	4.34	32	inactive				
CC1(c2ccccc2)CC(c2ccccc2)=Nc2c(O)cccc2N1 (stereo not drawn)	30	4.30	29	28%				
COc1cccc(C2=Nc3c(O)cccc3NC(C)(c3cccc(OC)c3)C2)c1 (stereo not drawn)	27	4.22	27	37%				
COc1ccccc1C1=Nc2c(O)cccc2NC(C)(c2ccccc2OC)C1 (stereo not drawn)	36	4.34	36	3%				
CC(Cc1ccc(O)c(O)c1)C(C)Cc1ccc(O)c(O)c1 (stereo not drawn)	93		96	84%				
COc1ccc2c(c1)c(CC(=O)O)c(C)n2C(=O)c1ccc(Cl)cc1 [INDOMETHACIN]							47	
